From ChEMBL document CHEMBL5705901, “Exploiting selective BCL-2 family inhibitors to dissect cell survival dependencies and define improved strategies for cancer therapy” (Sci Transl Med, 2015) come the findings set out here.

The source made the active and inactive calls. No cut-off for these calls is given here.

One series deals with EBC-1. The series can be described thus: Synergistic antitumor activity against human EBC-1 cells xenografted in po dosed SCID-bg mouse assessed as maximum tumor growth inhibition in presence of docetaxel relative to control. It counts as functional. The method, boiled down: (§1)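 Xenografts dosed with oral inhibitor plus intravenous docetaxel. TGImax = 100(1 − Tv/Cv), from mean treated and control tumor volumes; TGD = 100(T/C − 1), from median times to reach 1 cm3. Group size 5 mice (NCI-H747, A549-FP3, EBC-1, OVCAR-5), 8 (NCI-H358), 10 (NCI-H1650).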
A general note: In xenograft studies the graft and the host belong to different species.

The test system of a further series is NCI-H1650. The series can be described thus: Antitumor activity against human NCI-H1650 cells xenografted in SCID-bg mouse assessed as tumor growth delay at 25 mg/kg, po administered daily for 14 days relative to control. The series is classed as functional. Particulars: time 14 day. A digest of the protocol:
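NCI-H1650 NSCLC xenografts, ten mice per group. Arms: vehicle; docetaxel iv once at 7.5 mg/kg; oral agent daily for 14 days at 25 mg/kg; and the two combined. TGImax = 100(1 − Tv/Cv) from mean volumes. TGD = 100(T/C − 1) from median times to reach 1 cm3.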

Series [1] is described as follows: Toxicity in po dosed SCID-bg mouse assessed as body weight loss relative to control. The note with it: in vivo. It counts as organism-based.
The next series deals with A549. The series can be described thus: Synergistic antitumor activity against 3 times passaged human A549 cells xenografted in po dosed SCID mouse assessed as maximum tumor growth inhibition in presence of docetaxel relative to control. It counts as functional. A digest of the protocol:
as §1

The next series relates to OVCAR-5. The series can be described thus: Antitumor activity against human OVCAR-5 xenografted in po dosed SCID mouse assessed as maximum tumor growth inhibition relative to control. The series is classed as functional.
The subject of another series is NCI-H358. In words: Antitumor activity against human NCI-H358 cells xenografted in po dosed SCID mouse assessed as maximum tumor growth inhibition relative to control. It counts as functional.
A further series relates to NCI-H146. The series can be described thus: Induction of apoptosis in Bcl-xl dependent human NCI-H146 cells assessed as caspase 3/7 activation at 1 to 667 nM incubated for 4 hrs by immunoblot analysis. It counts as functional, cell-based. The note with it: dose 1-667 nM. The method, boiled down: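 NCI-H146 cells were incubated with increasing concentrations for 4 h, and caspase-3/7 activation was measured. Values are the mean of triplicate experiments ± SD.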
Background: In western blotting, separated proteins are transferred to a membrane and probed.

Series [2] has as its system MDA-MB-231. The series can be described thus: Synergistic antiproliferative activity against human MDA-MB-231 cells assessed as reduction in cell viability by measuring bliss sum score incubated for 72 hrs in presence of docetaxel by CellTiter-Glo cell vaibility assay. It counts as functional.
Series [3] has as its system MDA-MB-231. The series can be described thus: Synergistic antiproliferative activity against LC3 positive human MDA-MB-231 cells assessed as reduction in cell viability by measuring bliss sum score incubated for 72 hrs in presence of docetaxel by CellTiter-Glo cell vaibility assay. It counts as functional. (ATP-based viability assays read luminescence as a measure of living cells.)

The next series relates to ZR-75-1. In words: Synergistic antiproliferative activity against human ZR-75-1 cells assessed as reduction in cell viability by measuring bliss sum score incubated for 72 hrs in presence of docetaxel by CellTiter-Glo cell vaibility assay. The series is classed as functional.
The next series concerns NCI-H522. The series can be described thus: Synergistic antiproliferative activity against human NCI-H522 cells assessed as reduction in cell viability by measuring bliss sum score incubated for 72 hrs in presence of docetaxel by CellTiter-Glo cell vaibility assay. It counts as functional.
The subject of the next series is NCI-H460. The series can be described thus: Synergistic antiproliferative activity against human NCI-H460 cells assessed as reduction in cell viability by measuring bliss sum score incubated for 72 hrs in presence of docetaxel by CellTiter-Glo cell vaibility assay. It counts as functional.
For another series, the system named is MDA-MB-436. The series can be described thus: Antagonistic antiproliferative activity against human MDA-MB-436 cells assessed as reduction in cell viability by measuring bliss sum score incubated for 72 hrs in presence of docetaxel by CellTiter-Glo cell vaibility assay. The series is classed as functional.
The subject of a further series is MDA-MB-361. The series can be described thus: Induction of apoptosis in human MDA-MB-361 cells assessed as accumulation of cells with sub-G0-G1 DNA content at 1 uM incubated for 48 hrs in presence of docetaxel by flow cytometric analysis. The series is classed as functional, cell-based.
The subject of another series is BT-474. In words: Induction of apoptosis in human BT-474 cells assessed as accumulation of cells with sub-G0-G1 DNA content at 1 uM incubated for 48 hrs in presence of docetaxel by flow cytometric analysis. The series is classed as functional, cell-based.
The next series concerns MDA-MB-175-VII. In words: Induction of apoptosis in human MDA-MB-175-VII cells assessed as accumulation of cells with sub-G0-G1 DNA content at 1 uM incubated for 48 hrs in presence of docetaxel by flow cytometric analysis. The series is classed as functional, cell-based.

What is called TGI is how far tumour growth fell short of that in controls. For `Cc1c(-c2ccc(N3CCc4cccc(C(=O)Nc5nc6ccccc6s5)c4C3)nc2C(=O)O)cnn1CC12CC3CC(CC(C3)C1)C2`, the TGI with EBC-1 is 88%; in the series on A549, 74%; in the series with OVCAR-5, 34%; in the series with NCI-H358, 62%. In addition, the Activity in the series with NCI-H1650 was 33%; in series [1] it was less than 9%.
As for `CN(C)CC#Cc1ccc(OCCCc2sc(N3CCc4cccc(C(=O)Nc5nc6ccccc6s5)c4C3)nc2C(=O)O)c(F)c1` [A-1155463], the result in the series with NCI-H146 was Active. In addition, the Activity_index is 277 in the series with MDA-MB-231 [2]; 305 with MDA-MB-231 [3]; 103 with ZR-75-1; 242 in the series with NCI-H522; 105 in the series with NCI-H460; -96 with MDA-MB-436.
For `CC1(C)CCC(c2ccc(Cl)cc2)=C(CN2CCN(c3ccc(C(=O)NS(=O)(=O)c4ccc(N[C@H](CCN5CCOCC5)CSc5ccccc5)c(S(=O)(=O)C(F)(F)F)c4)cc3)CC2)C1` [NAVITOCLAX], the result with MDA-MB-361, with BT-474 and with MDA-MB-175-VII was Active.
